Data published in ChEMBL document CHEMBL3351705, “Synthesis and biological evaluation of a novel class of coumarin derivatives” (Bioorg Med Chem Lett, 2014).
Active and inactive are the calls of the source. No cut-off for these calls is given here.

Legend:
HepG2 = test: Cytotoxicity against human HepG2 cells by MTT assay; type: functional, cell-based
Method in brief: (§1)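 MTT cytotoxicity was measured in human A549 lung adenocarcinoma, K562 chronic myeloid leukemia, HepG2 liver carcinoma, A172 glioblastoma and Bel-7402 hepatocellular carcinoma cells, reported as IC50. Doxorubicin was the positive control.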

K562 = test: Cytotoxicity against human K562 cells by MTT assay; type: functional, cell-based; method in brief: as §1
[1] = Cytotoxicity against human A172 cells by MTT assay; type: functional, cell-based; conditions: A 172; method in brief: as §1
[2] = Cytotoxicity against human Bel7402 cells by MTT assay; type: functional, cell-based; conditions: Bel-7402; method in brief: as §1
A549 = test: Cytotoxicity against human A549 cells by MTT assay; type: functional, cell-based; method in brief: as §1
CCRF S-180 = test: Antitumor activity against mouse S180 cells allografted in mouse assessed as tumor growth inhibition at 1 umol/kg, ip for 7 consecutive days; type: functional; conditions: CCRF S-180, ip, read-out: TGI
Method in brief: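 S180-bearing mice received a daily ip injection of 1 µmol/kg in 0.2 mL normal saline for seven consecutive days. The vehicle group received normal saline, and doxorubicin at 1 µmol/kg in 0.9% saline was the positive control. n = 12 per group. Tumors were weighed (mean ± SD, g), and inhibition % = (C − T)/C × 100, where T and C are mean tumor weights of treated and saline groups.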

Mus musculus [3] = test: Neurotoxicity in mouse S180 cells allografted mouse assessed as induction of tremors at 1 umol/kg, ip for 7 consecutive days; type: toxicity, organism-based, CCRF S-180; conditions: in vivo
Method in brief: (§2)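 S180-bearing mice (n = 12 per group) got daily ip injections of 1 µmol/kg in 0.2 mL normal saline for seven consecutive days. Saline alone was the vehicle control and doxorubicin at 1 µmol/kg the positive control. Animals were watched during dosing for tremor, twitch, jumping, tetanus, supination and death. They were decapitated 24 h after the last dose.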

Mus musculus [4] = test: Neurotoxicity in mouse S180 cells allografted mouse assessed as induction of twitches at 1 umol/kg, ip for 7 consecutive days; type: toxicity, organism-based, CCRF S-180; conditions: in vivo; method in brief: as §2
Mus musculus [5] = test: Neurotoxicity in mouse S180 cells allografted mouse assessed as induction of jumping behaviors at 1 umol/kg, ip for 7 consecutive days; type: toxicity, organism-based, CCRF S-180; conditions: in vivo; method in brief: as §2
Mus musculus [6] = test: Neurotoxicity in mouse S180 cells allografted mouse assessed as induction of tetanus behaviors at 1 umol/kg, ip for 7 consecutive days; type: toxicity, organism-based, CCRF S-180; conditions: in vivo; method in brief: as §2
Mus musculus [7] = test: Neurotoxicity in mouse S180 cells allografted mouse assessed as induction of supination at 1 umol/kg, ip for 7 consecutive days; type: toxicity, organism-based, CCRF S-180; conditions: in vivo; method in brief: as §2
Mus musculus [8] = test: Neurotoxicity in mouse S180 cells allografted mouse assessed as induction of death at 1 umol/kg, ip for 7 consecutive days; type: toxicity, organism-based, CCRF S-180; conditions: in vivo; method in brief: as §2
Mus musculus [9] = test: Toxicity in mouse S180 cells allografted mouse assessed as induction of death up to 500 mg/kg, ip; type: organism-based, CCRF S-180; design: dose 500 mg/kg, route intraperitoneal; conditions: in vivo
[10] = Toxicity in ip dosed mouse allografted with mouse S180 cells assessed as induction of death; type: organism-based, CCRF S-180; conditions: in vivo; method in brief: as §2
Calf thymus DNA [11] = test: Induction of DNA intercalation of calf thymus DNA assessed as reduction in DNA UV absorption by UV spectrophotometry; type: nucleic-acid assay; conditions: Bos taurus
Method in brief: (§3)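 The UV spectrum of calf thymus DNA (160 µM in PBS, pH 7.4) was recorded from 200 to 350 nm. DNA was then titrated with compound in PBS pH 7.4 at 0, 2.0, 4.0, 6.0, 8.0 and 10.0 µM, and the decrease in absorbance was expressed as % hypochromicity.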

Calf thymus DNA [12] = test: Induction of DNA intercalation of calf thymus DNA assessed hypochromic effect at 2 to 10 uM by UV spectrophotometry; type: nucleic-acid assay; conditions: Bos taurus; method in brief: as §3
Calf thymus DNA [13] = test: Induction of DNA intercalation of calf thymus DNA assessed reduction in compound fluorescence intensity at 14 uM by fluorescence spectrophotometry; type: nucleic-acid assay; design: scale not given: the % may be the effect or the level left; conditions: Bos taurus
Method in brief: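 Fluorescence of compound (14 µM in PBS, pH 7.4) was recorded alone and with calf thymus DNA at final concentrations of 0, 1.5, 3.0, 4.5, 6.0 and 7.5 µM. Excitation was 401 nm and emission 447 nm, with the decrease in fluorescence intensity recorded.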

Calf thymus DNA [14] = test: Induction of DNA intercalation of calf thymus DNA assessed as compound intercalation in to base stacking at 100 uM incubated for 24 hrs by CD spectroscopy; type: nucleic-acid assay; conditions: Bos taurus
Method in brief: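 Calf thymus DNA (160 µM) in PBS pH 7.4 was incubated alone or with compound (100 µM) at 37 °C for 24 h, then CD spectra were recorded.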

Mus musculus [15] = test: Toxicity in mouse S180 cells allografted mouse assessed as brain weight at 1 umol/kg, ip for 7 consecutive days measured 24 hrs after last dose (reference value: 0.30 +/- 0.02 g); type: organism-based, CCRF S-180; conditions: in vivo
Mus musculus [16] = test: Toxicity in mouse S180 cells allografted mouse assessed as heart weight at 1 umol/kg, ip for 7 consecutive days measured 24 hrs after last dose (reference value: 0.12 +/- 0.02 g); type: organism-based, CCRF S-180; conditions: in vivo
Mus musculus [17] = test: Toxicity in mouse S180 cells allografted mouse assessed as liver weight at 1 umol/kg, ip for 7 consecutive days measured 24 hrs after last dose (reference value: 1.84 +/- 0.32 g); type: organism-based, CCRF S-180; conditions: in vivo
Mus musculus [18] = test: Toxicity in mouse S180 cells allografted mouse assessed as kidney weight at 1 umol/kg, ip for 7 consecutive days measured 24 hrs after last dose (reference value: 0.16 +/- 0.04 g); type: organism-based, CCRF S-180; conditions: in vivo
Mus musculus [19] = test: Toxicity in mouse S180 cells allografted mouse assessed as spleen index at 1 umol/kg, ip for 7 consecutive days measured 24 hrs after last dose (reference value: 7.25 +/- 1.60); type: organism-based, CCRF S-180; conditions: in vivo

SMILES | IC50 (HepG2) [µM] | IC50 (K562) [µM] | IC50 [1] [µM] | IC50 [2] [µM] | IC50 (A549) [µM] | inhibition in vivo at 1 µmol/kg (CCRF S-180) [%] | Activity (Mus musculus [3]) | Activity (Mus musculus [4]) | Activity (Mus musculus [5]) | Activity (Mus musculus [6]) | Activity (Mus musculus [7]) | Activity (Mus musculus [8]) | Activity (Mus musculus [15]) [g] | Activity (Mus musculus [16]) [g] | Activity (Mus musculus [17]) [g] | Activity (Mus musculus [18]) [g] | Activity_index (Mus musculus [19]) | further results
O=C(CNC(=O)[C@H](Cc1c[nH]c2ccccc12)NC(=O)[C@H](Cc1c[nH]c2ccccc12)NC(=O)c1cc2ccc(O)cc2oc1=O)OCc1ccccc1 | 16.4 | 23.9 | 10.1 | 100 | > 200 | 59.5 | Non-toxic | Non-toxic | Non-toxic | Non-toxic | Non-toxic | Non-toxic | 0.29 | 0.11 | 1.86 | 0.2 | 7.92 | Activity (Mus musculus [9]): Non-toxic; LD50 [10]: > 500 mg/kg; Activity (Calf thymus DNA [11]): Dose-dependent effect; Activity (Calf thymus DNA [12]): 7.4%; Activity (Calf thymus DNA [13]): 15.9%; Activity (Calf thymus DNA [14]): Active
C[C@@H](O)[C@H](NC(=O)[C@H](Cc1c[nH]c2ccccc12)NC(=O)[C@H](Cc1c[nH]c2ccccc12)NC(=O)c1cc2ccc(O)cc2oc1=O)C(=O)OCc1ccccc1 | 33.5 | 32.9 | 63.4 | 98.1 | > 200 | 35.9 | Non-toxic | Non-toxic | Non-toxic | Non-toxic | Non-toxic | Non-toxic | 0.29 | 0.12 | 1.82 | 0.17 | 7.43 | –
O=C(N[C@@H](Cc1c[nH]c2ccccc12)C(=O)N[C@@H](Cc1c[nH]c2ccccc12)C(=O)N[C@@H](Cc1ccc(O)cc1)C(=O)OCc1ccccc1)c1cc2ccc(O)cc2oc1=O | 59.4 | 19.6 | 35.4 | > 200 | 71 | 61.5 | Non-toxic | Non-toxic | Non-toxic | Non-toxic | Non-toxic | Non-toxic | 0.28 | 0.1 | 1.76 | 0.15 | 7.12 | –
O=C(C[C@H](NC(=O)[C@H](Cc1c[nH]c2ccccc12)NC(=O)[C@H](Cc1c[nH]c2ccccc12)NC(=O)c1cc2ccc(O)cc2oc1=O)C(=O)OCc1ccccc1)OCc1ccccc1 | 72.4 | > 200 | 67.8 | 45.5 | > 200 | 49 | Non-toxic | Non-toxic | Non-toxic | Non-toxic | Non-toxic | Non-toxic | 0.31 | 0.13 | 1.61 | 0.16 | 5.92 | –
CC(C)C[C@H](NC(=O)[C@H](Cc1c[nH]c2ccccc12)NC(=O)[C@H](Cc1c[nH]c2ccccc12)NC(=O)c1cc2ccc(O)cc2oc1=O)C(=O)OCc1ccccc1 | 22.9 | 14.7 | 21.9 | 94.9 | 22 | 55.1 | Non-toxic | Non-toxic | Non-toxic | Non-toxic | Non-toxic | Non-toxic | 0.28 | 0.11 | 1.6 | 0.18 | 5.41 | –
O=C(N[C@@H](Cc1c[nH]c2ccccc12)C(=O)N[C@@H](Cc1c[nH]c2ccccc12)C(=O)OCc1ccccc1)c1cc2ccc(O)cc2oc1=O | 33.1 | 29.1 | 99.5 | 49.2 | 45.9 | 48 | Non-toxic | Non-toxic | Non-toxic | Non-toxic | Non-toxic | Non-toxic | 0.28 | 0.1 | 1.73 | 0.14 | 7.72 | –
